Only some compounds are listed: those with a hit (about 4% of all), similar ones and a draw of the others.
iPSC survival up: hiPSC single-cell survival enhancement. ATPlite luminescence; 100% = ROCK inhibitor wells, 0% = DMSO. survival enhancement, % at 20 µM. 0.044% of 360,000 active; in the data active means survival enhancement above about 18%;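 further: cells exposed to compounds for 16 hours before the ATP read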
FAS-TE inh: inhibitors of human fatty acid synthase thioesterase domain | inhibition, % at 15 µM | recombinant FAS-TE, OMFH fluorogenic substrate, fluorescence endpoint | P49327 | 0.67% of 360,000 active | AID 602261;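 active means compounds whose normalised, plate-corrected inhibition of enzyme fluorescence in the single-dose primary screen is 50% or more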;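 further: 0% = DMSO with enzyme and 100% = substrate without enzyme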
Arr AP2 block: human beta-arrestin and AP2 interaction inhibition; FITC-arrestin peptide / GST-AP2 beads, flow cytometry; AP2 beta2 appendage carries R879A mutation; inhibition, % at 10 µM; 0.31% of 340,000 active;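 active means inhibition above a set limit, near 3 SD of compounds lacking own fluorescence, cut at about 54% in these data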;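 further: plate controls were DMSO wells for no effect and 5 µM unlabelled arrestin peptide for full effect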
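System: GST-AP2 R879A bound to glutathione beads, E. coli-expressed. Also added: 50 nM FITC-arrestin peptide. Schedule: compound with beads 12 min RT, then probe 1 h RT. Signal: bead flow cytometry, FITC channel. Read-out basis: percent response.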
GRIN3A LBD mod: modulators (binders) of human NR3A ligand-binding domain. 2.5% of 340,000 active. NR3A LBD differential scanning fluorimetry, Tm shift; 0% = protein alone, 100% = glycine-bound protein. Tm shift relative to glycine control, % at 25 µM;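 active means melting temperature shift of at least 10% of the positive control shift, at one fixed dose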
H9c2 protect: modulators protecting cardiomyocytes from myocardial damage; H9c2 cardiomyocytes, H2O2 injury protection, ATPLite, 2 h; protection from H2O2 cell death, % at 20 µM; 0.63% of 360,000 active; AID 588492;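 active means compounds giving at least 50% protection of heart cells from peroxide-induced death in the single-dose screen, raw or plate-pattern-corrected value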;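 further: 0% = DMSO wells with peroxide and 100% = DMSO wells without peroxide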
SENP1 FRET inh: blocks the human SENP1 SUMO protease catalytic domain | Q9P0U3 | recombinant SENP1 catalytic domain, CyPet-SUMO1-YPet FRET cleavage | inhibition, % at 10 µM | 0.21% of 360,000 active;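 active means inhibition at least 30% at 10 µM, raw YFP signal under a set limit, fluorescence ratio 0.5 to 1.5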;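 further: 0% = enzyme with DMSO and 100% = no enzyme wells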
Target sequence (Q9P0U3 419-644 limits assumed): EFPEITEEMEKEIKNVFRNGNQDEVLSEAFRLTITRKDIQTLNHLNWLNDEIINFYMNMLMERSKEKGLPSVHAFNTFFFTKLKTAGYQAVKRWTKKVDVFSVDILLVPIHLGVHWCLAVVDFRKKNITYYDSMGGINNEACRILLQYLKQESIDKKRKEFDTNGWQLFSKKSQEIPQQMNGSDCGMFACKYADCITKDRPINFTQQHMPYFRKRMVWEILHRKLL
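Assay system – human recombinant His6-tagged SENP1 catalytic domain enzyme · Input – SENP1 enzyme, 20 pM final · Buffer or medium – Tris pH 8 buffer plus EDTA, NaCl, BME, BSA, NP40, catalase · Schedule – 50 min reaction at room temperature · Technique – FRET read of cyan and yellow fluorescence · Control set – no-enzyme wells low, DMSO-plus-enzyme wells high control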
* hit, by the source's call; x = not tested or not shown.

SMILES | iPSC survival up | FAS-TE inh | Arr AP2 block | GRIN3A LBD mod | H9c2 protect | SENP1 FRET inh
S=c1[nH]nc(-c2cc(-c3ccccc3)n[nH]2)n1/N=C/c1ccc(Cl)c(Cl)c1 | -0.2 | 6.5 | -2.6 | 24.3* | -8.6 | 3.9
COCCCNC(=O)c1cccc2c(-c3cccc(C(N)=O)c3)coc12 | -2.5 | -2.5 | x | x | 5.4 | 0.0
COc1ccccc1NC(=O)c1ccc(NC(=O)Cc2n[nH]c(=O)c3ccccc23)cc1 | 0.2 | -0.2 | -19.2 | -1.6 | 70.5* | 0.3
COc1ccc(/C=C/C(=O)Nc2ccc(OC)nc2)cc1 | 3.6 | 1.1 | -6.7 | 26.1* | -3.8 | -1.7
C[C@H](O)CNC(=O)c1[nH]cnc1C(=O)Nc1cccc(Cl)c1 | -1.7 | -5.4 | x | x | -0.1 | 3.5
CC(C)C12CN3CC(C(C)C)(CN(C1)C3c1ccc3c(c1)OCO3)C2=O (stereo not drawn) | 0.6 | 16.8 | -5.0 | -0.4 | 0.5 | 0.7
O=C(Nc1ccc(F)cc1)c1cc2cc(Cl)ccc2[nH]1 | 0.0 | -0.4 | 46.4 | 1.8 | 2.2 | -0.3
CCOc1ccc(S(=O)(=O)N2CCOCC2)cc1NC(=O)CCN1C(=O)NC2(CCCC2)C1=O | -1.0 | -6.4 | x | x | 17.0 | -0.3
Clc1ccc2[nH]c(-c3ccccc3)cc2c1 | -0.6 | 28.2 | 8.8 | 19.8* | -20.1 | -1.2
O=S1(=O)c2ccc(Br)cc2N2CC[C@H](C2)N1Cc1ccc(Cl)cc1 | -1.2 | 27.9 | 3.1 | 0.2 | -15.4 | 0.1
O=C(N/N=C/c1cccs1)c1cc(-c2ccc3ccccc3c2)n[nH]1 | 2.2 | 16.7 | -1.9 | 13.2* | 33.2 | 1.4
COc1cc2c(cc1OCc1ccccc1)/C(=C/C(=O)OCc1ccccc1)OC2 | x | x | x | x | x | -1.4
OC(COCC(F)(F)C(F)(F)C(F)(F)C(F)F)Cn1c2ccccc2c2ccccc21 (stereo not drawn) | 2.4 | 40.0 | 33.2 | 29.1* | -5.5 | -0.2
CCOC(=O)C1=C(C)Nc2ccccc2N=C1NC(=O)c1oc2ccccc2c1COC | 0.2 | 21.0 | 19.3 | -0.1 | 85.6* | -1.7
O=C(N/N=C/c1c[nH]c2ccccc12)c1cc(-c2ccccc2)n[nH]1 | -0.9 | 10.3 | 1.6 | 30.9* | 11.3 | -2.8
COc1cccc(NC(=O)CCC2CCN(C(=O)C(OC)c3ccccc3)CC2)c1 (stereo not drawn) | -1.4 | -9.1 | x | x | -2.9 | 2.3
CCOC(=O)CCCCCC(=O)Nc1ccc2c(c1)C(=O)N([C@H](C)CO)C[C@H](C)[C@H](CN(C)C(=O)C1CCCCC1)OCCCC[C@@H](C)O2 | -1.6 | 1.2 | x | x | -1.7 | -3.4
O=C1C2C3C=CC(CC3)C2C(=O)N1c1cccc(Br)c1 (stereo not drawn) | -0.3 | -3.4 | -1.9 | 5.4 | 75.5* | 3.5
COc1ccc(-c2csc(N3C(=N)SCC3=O)n2)cc1 | -2.7 | -10.3 | 9.9 | 2.4 | -3.3 | 2.0
O=C(COC(=O)CCc1c[nH]c2ccccc12)NCc1ccc(Cl)cc1 | 4.1 | 5.9 | -10.8 | -5.3 | 3.5 | 0.2
CC(C#N)(Nc1ccc(Cl)cc1)c1cccnc1 (stereo not drawn) | 0.2 | -8.0 | 26.9 | 16.4* | 2.8 | 0.2
COc1ccc(CNC(=O)C(c2ccco2)N(Cc2cccs2)C(=O)Cc2cccs2)cc1 (stereo not drawn) | -1.7 | 19.4 | -4.2 | 1.2 | 34.7 | -0.4
COc1ccccc1C/C(N)=N/OC(=O)COc1cccc(C)c1 | 0.3 | 2.1 | 24.0 | 12.7* | 3.4 | 1.9
Cc1cc(Cl)ccc1-c1cc2nc(NCCCN(C)C)n(C)c(=O)c2s1 | -2.2 | -7.3 | x | x | -3.7 | -1.3
O=c1/c(=C\c2cc([N+](=O)[O-])cc([N+](=O)[O-])c2O)sc2nc3ccccc3n12 | -0.3 | 15.6 | 0.6 | 31.2* | 5.0 | 91.3*
SMILES | iPSC survival up | FAS-TE inh | Arr AP2 block | GRIN3A LBD mod | H9c2 protect | SENP1 FRET inh
O=C(Nc1ccc(F)cc1F)c1ccc(S(=O)(=O)N2CCCCC2)cc1 | 1.0 | 3.8 | -18.8 | -1.6 | 2.8 | -0.5
COc1cc(/C=C2\CC(C(C)(C)C)C/C(=C\c3cc(OC)c(OC)c(OC)c3)C2=O)cc(OC)c1OC (stereo not drawn) | 0.4 | 30.6 | -0.3 | 0.0 | -0.9 | 37.3*
COc1ccc(NC(=O)c2cccc(OS(=O)(=O)N(C)C)c2)cc1 | -2.8 | 4.0 | 3.6 | 11.7* | -8.5 | 2.4
Nc1c(N=Nc2ccccc2F)c(=O)[nH]n1-c1ccccc1 | -2.3 | 15.6 | -4.7 | 11.8* | 7.0 | -2.2
O=C(Nc1cccc(Cl)c1)Nc1cccc(C(=O)O)c1 | -0.4 | -5.1 | -0.1 | -11.1 | -4.6 | 1.7
CC(=O)c1ccc(NC(=O)c2ccc(NC(=O)c3ccco3)cc2)cc1 | -0.5 | -2.0 | 31.9 | 12.9* | -7.6 | -0.3
CC1CN(S(=O)(=O)c2csc(C(=O)Nc3ccccc3)c2)CC(C)O1 (stereo not drawn) | -0.3 | 6.4 | -7.7 | 15.5* | -3.7 | 1.3
COc1cccc(NC(=O)COc2cccc3c2CCNC3=O)c1 | -0.3 | -4.3 | 9.5 | 3.2 | 56.0* | -0.3
CC(C)C[C@@H](CN1CCC[C@@H]1CN1C(=S)NC[C@@H]1Cc1ccc(O)cc1)N1C[C@H](Cc2ccc(O)cc2)N(CCc2ccccc2)C1=S | -0.7 | -95.4 | x | x | -8.0 | -1.9
O=C(Nc1cccc(-c2csc(Nc3ccc(Cl)cc3)n2)c1)c1ccccc1 | -2.5 | 30.0 | 12.9 | 25.4* | 8.7 | -0.3
O=C(NNC(=S)Nc1ccccc1Cl)c1ccccc1Br | -0.4 | -1.7 | 35.6 | -9.6 | -9.0 | 1.6
COc1ccc(C(=O)OCC(=O)NC2CC2)cc1 | 0.4 | -6.7 | x | x | 2.3 | 2.2
Cc1ccc(C(=O)NCCN2CCC(n3c(=O)[nH]c4ccccc43)CC2)cc1 | -0.8 | -6.5 | x | x | x | 2.8
O=C(Nc1ccc2c(c1)OCCO2)Nc1ccc2c(c1)OCO2 | -5.3 | -4.3 | 8.7 | -37.9 | -15.2 | 1.2
CS(=O)(=O)c1ccc2nc(NC(=O)c3ccccc3)sc2c1 | -0.3 | -3.6 | -18.8 | 3.0 | -13.6 | 1.5
O=c1cc(-c2cccnc2)oc2c1ccc1ccccc12 | -0.5 | 3.7 | 7.8 | 1.9 | 75.9* | -3.4
Oc1ccc(N=Nc2n[nH]c(-c3ccc(Br)cc3)n2)cc1 | -0.1 | -1.8 | 5.4 | 26.9* | 0.8 | 1.5
CCCCCCCCN1C(=O)[C@H](CC(=O)NCc2ccccc2)C[C@@]2(C(=O)OC)CCCCC=C12 | -0.4 | 7.7 | x | x | x | 1.3
O=[N+]([O-])c1ccc(/C=N/NC(=S)Nc2ccccc2)o1 | -0.6 | -4.0 | 17.0 | 0.4 | 4.8 | 6.9
COc1cccc(-c2noc(C(C)n3nc(C)c([N+](=O)[O-])c3C)n2)c1 (stereo not drawn) | 7.3 | 9.5 | 6.6 | 13.8* | -0.1 | 1.5

Assay outcomes as filed in PubChem.
